Data published in ChEMBL document CHEMBL2424530, “Synthesis, biological evaluation and molecular docking studies of pyrazole derivatives coupling with a thiourea moiety as novel CDKs inhibitors” (Eur J Med Chem, 2013).

Assays:
[1] = biological target: Cyclin-dependent kinase 2 (Homo sapiens, UniProt P24941); test: Inhibition of human N-terminal hexahistidine-tagged CDK2 expressed in baculovirus infected Sf21 cells using histone H1 as substrate after 10 mins in presence of [gamma-32P]-ATP
[2] = Cytotoxicity against human H460 cells assessed as growth inhibition after 24 to 48 hrs by CCK8 assay; assay type: functional, cell-based; conditions: NCI-H460
In short: (§1)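 CCK8 proliferation assay: 1-5 × 10³ cells per well grew for 12 h, then were exposed to increasing compound concentrations in 10% FBS for 24 or 48 h. CCK8 dye was added for 1-2 h and plates were read on a multilabel counter. Percent inhibition or IC₅₀ was calculated against DMSO-treated control wells.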

[3] = system: MCF7; test: Cytotoxicity against human MCF7 cells assessed as growth inhibition after 24 to 48 hrs by CCK8 assay; assay type: functional, cell-based; in short: as §1
[4] = system: A549; test: Cytotoxicity against human A549 cells assessed as growth inhibition after 24 to 48 hrs by CCK8 assay; assay type: functional, cell-based; in short: as §1
[5] = biological target: Epidermal growth factor receptor (Homo sapiens, UniProt P00533); test: Inhibition of human C-terminal EGFR tyrosine kinase domain
Chain of Epidermal growth factor receptor (P00533 whole entry, the tested form may be a part): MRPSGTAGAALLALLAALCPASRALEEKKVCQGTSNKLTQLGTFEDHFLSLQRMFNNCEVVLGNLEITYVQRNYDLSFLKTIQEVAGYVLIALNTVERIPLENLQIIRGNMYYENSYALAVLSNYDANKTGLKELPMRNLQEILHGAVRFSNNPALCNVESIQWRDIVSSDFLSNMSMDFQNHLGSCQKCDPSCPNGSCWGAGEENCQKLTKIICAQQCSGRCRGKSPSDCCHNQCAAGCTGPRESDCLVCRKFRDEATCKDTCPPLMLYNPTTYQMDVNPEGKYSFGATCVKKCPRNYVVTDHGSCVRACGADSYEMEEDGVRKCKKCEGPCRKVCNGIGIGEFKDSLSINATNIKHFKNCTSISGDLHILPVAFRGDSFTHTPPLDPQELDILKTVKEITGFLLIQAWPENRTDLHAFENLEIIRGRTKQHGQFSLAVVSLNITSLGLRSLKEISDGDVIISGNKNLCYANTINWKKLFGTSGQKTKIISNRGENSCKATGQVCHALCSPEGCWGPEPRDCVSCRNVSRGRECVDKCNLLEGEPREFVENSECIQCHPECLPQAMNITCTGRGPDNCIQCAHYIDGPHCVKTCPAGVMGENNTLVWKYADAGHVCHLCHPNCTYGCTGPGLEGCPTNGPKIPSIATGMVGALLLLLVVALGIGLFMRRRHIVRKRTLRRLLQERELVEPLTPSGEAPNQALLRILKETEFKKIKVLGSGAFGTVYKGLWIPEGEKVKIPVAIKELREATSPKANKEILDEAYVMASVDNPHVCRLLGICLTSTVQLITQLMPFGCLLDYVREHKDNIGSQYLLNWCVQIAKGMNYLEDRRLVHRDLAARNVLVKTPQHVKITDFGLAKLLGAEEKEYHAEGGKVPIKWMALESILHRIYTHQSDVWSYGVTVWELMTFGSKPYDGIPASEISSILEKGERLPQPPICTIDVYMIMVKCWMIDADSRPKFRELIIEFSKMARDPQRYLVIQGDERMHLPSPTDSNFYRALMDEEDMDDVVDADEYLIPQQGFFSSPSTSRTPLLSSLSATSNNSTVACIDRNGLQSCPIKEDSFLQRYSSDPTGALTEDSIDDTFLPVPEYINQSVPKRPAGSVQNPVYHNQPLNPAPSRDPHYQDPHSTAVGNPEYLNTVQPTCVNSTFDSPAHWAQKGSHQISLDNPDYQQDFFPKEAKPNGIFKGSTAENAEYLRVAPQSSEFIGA

[6] = biological target: Vascular endothelial growth factor receptor 2 (Homo sapiens, UniProt P35968); test: Inhibition of human VEGFR2 tyrosine kinase domain (Asp807 to Val1356) using poly-(Glu4-Tyr) as substrate incubated for 15 mins prior to ATP addition measured after 40 mins by DELFIA
Chain of Vascular endothelial growth factor receptor 2 (P35968 whole entry, the tested form may be a part): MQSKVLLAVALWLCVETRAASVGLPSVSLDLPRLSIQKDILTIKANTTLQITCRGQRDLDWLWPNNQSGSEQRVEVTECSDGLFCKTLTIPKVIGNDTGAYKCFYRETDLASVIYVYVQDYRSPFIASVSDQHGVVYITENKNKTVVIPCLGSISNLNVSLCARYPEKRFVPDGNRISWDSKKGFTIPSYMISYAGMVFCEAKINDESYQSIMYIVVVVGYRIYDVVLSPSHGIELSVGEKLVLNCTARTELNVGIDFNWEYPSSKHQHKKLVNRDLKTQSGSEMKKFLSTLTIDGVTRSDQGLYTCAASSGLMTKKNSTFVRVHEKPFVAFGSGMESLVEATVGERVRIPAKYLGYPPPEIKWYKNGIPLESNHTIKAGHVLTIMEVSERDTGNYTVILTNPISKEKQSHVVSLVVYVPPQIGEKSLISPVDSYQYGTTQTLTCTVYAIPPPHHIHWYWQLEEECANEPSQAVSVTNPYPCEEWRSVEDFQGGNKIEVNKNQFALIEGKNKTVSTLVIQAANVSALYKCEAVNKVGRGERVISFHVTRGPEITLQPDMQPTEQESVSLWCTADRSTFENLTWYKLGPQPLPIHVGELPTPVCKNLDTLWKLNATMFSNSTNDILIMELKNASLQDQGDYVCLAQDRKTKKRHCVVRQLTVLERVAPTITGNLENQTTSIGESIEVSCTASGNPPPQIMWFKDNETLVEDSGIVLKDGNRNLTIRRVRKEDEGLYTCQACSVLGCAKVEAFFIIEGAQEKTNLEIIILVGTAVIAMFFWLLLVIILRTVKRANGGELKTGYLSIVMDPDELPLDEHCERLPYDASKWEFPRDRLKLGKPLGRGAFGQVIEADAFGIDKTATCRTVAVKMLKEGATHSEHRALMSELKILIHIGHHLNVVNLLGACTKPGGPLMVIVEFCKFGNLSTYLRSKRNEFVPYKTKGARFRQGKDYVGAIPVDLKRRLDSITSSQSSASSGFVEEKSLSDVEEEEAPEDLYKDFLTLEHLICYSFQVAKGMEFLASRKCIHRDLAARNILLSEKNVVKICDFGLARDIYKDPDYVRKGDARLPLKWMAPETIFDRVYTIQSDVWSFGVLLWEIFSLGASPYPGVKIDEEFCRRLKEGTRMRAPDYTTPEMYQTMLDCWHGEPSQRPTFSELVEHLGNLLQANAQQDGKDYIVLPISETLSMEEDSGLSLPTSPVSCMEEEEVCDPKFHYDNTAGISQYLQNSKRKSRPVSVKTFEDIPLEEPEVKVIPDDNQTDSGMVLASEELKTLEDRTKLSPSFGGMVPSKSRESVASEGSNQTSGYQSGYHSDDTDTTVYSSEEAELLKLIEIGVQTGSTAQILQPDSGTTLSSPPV

[7] = biological target: Cyclin-dependent kinase 7 (Homo sapiens, UniProt P50613); test: Inhibition of CDK7 (unknown origin) using histone H1 as substrate after 10 mins in presence of [gamma-32P]-ATP
Chain of Cyclin-dependent kinase 7 (P50613 whole entry): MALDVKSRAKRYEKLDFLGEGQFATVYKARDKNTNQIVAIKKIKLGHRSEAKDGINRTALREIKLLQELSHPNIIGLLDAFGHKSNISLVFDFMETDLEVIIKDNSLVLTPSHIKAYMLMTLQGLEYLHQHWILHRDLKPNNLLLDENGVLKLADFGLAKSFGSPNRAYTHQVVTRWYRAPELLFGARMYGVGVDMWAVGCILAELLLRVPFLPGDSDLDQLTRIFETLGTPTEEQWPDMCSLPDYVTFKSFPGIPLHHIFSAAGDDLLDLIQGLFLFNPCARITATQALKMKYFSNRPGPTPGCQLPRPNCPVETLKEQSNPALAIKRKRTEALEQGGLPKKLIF
In short: (§2)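 Radiometric kinase reaction in 50 mM Tris-HCl with ATP plus γ-³²P ATP, 10 mM MgCl₂, 5 mM DTT and histone H1 substrate. It ran 10 min with inhibitor and was stopped with 30% phosphoric acid. Mixtures were spotted on P81 paper and washed five times with 10 mM Tris-HCl (pH 8.0)/0.1 M NaCl. Spot radioactivity was imaged, and IC₅₀ was the concentration giving 50% inhibition.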

[8] = biological target: Cyclin-dependent kinase 6 (Homo sapiens, UniProt Q00534); test: Inhibition of CDK6 (unknown origin) using histone H1 as substrate after 10 mins in presence of [gamma-32P]-ATP; in short: as §2
Chain of Cyclin-dependent kinase 6 (Q00534 whole entry): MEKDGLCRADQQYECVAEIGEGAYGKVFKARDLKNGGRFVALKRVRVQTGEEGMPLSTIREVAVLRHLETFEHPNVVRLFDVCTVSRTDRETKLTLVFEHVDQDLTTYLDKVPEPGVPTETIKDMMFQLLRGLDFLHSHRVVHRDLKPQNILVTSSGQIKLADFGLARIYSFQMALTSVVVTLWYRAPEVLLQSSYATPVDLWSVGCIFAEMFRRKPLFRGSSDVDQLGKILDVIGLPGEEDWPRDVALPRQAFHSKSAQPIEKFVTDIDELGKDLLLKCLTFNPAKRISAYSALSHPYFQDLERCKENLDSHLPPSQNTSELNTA

[9] = biological target: Cyclin-dependent kinase 5 (Homo sapiens, UniProt Q00535); test: Inhibition of CDK5 (unknown origin) using histone H1 as substrate after 10 mins in presence of [gamma-32P]-ATP; in short: as §2
Chain of Cyclin-dependent kinase 5 (Q00535 whole entry): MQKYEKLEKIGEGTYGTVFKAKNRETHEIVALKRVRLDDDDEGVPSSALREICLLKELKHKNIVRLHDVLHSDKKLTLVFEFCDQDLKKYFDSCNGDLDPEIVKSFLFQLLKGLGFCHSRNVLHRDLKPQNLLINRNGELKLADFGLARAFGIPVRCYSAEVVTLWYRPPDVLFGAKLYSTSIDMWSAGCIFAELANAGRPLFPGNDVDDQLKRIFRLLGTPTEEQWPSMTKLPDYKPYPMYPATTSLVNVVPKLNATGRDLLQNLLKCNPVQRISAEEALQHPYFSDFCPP

[10] = biological target: Cyclin-dependent kinase 1 (Homo sapiens, UniProt P06493); test: Inhibition of CDK1 (unknown origin) using histone H1 as substrate after 10 mins in presence of [gamma-32P]-ATP; in short: as §2
Chain of Cyclin-dependent kinase 1 (P06493 whole entry): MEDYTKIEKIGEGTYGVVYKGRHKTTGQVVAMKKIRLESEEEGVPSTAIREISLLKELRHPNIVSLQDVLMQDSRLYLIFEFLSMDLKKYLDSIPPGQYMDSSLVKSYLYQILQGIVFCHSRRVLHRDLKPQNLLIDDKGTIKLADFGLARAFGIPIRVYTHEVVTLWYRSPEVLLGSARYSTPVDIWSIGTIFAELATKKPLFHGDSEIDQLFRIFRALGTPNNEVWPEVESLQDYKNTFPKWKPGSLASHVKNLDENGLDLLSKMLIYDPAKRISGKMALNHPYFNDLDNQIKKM

[11] = biological target: Cyclin-dependent kinase 4 (Homo sapiens, UniProt P11802); test: Inhibition of CDK4 (unknown origin) using histone H1 as substrate after 10 mins in presence of [gamma-32P]-ATP; in short: as §2
Chain of Cyclin-dependent kinase 4 (P11802 whole entry): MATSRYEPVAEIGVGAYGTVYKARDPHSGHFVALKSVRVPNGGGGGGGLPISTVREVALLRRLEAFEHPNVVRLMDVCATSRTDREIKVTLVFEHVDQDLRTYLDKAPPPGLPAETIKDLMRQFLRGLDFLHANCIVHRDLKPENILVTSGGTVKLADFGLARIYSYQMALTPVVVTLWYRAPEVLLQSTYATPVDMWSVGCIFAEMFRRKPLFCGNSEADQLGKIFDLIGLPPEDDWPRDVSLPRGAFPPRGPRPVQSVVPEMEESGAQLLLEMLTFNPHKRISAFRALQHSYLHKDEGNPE

[12] = system: A549; test: Cell cycle arrest in human A549 cells assessed as accumulation at G0/G1 phase after 36 hrs by propidium iodide staining-based FACS flow cytometric analysis; assay type: functional
[13] = system: A549; test: Cell cycle arrest in human A549 cells assessed as accumulation at subG0 phase at 2 uM after 36 hrs by propidium iodide staining-based FACS flow cytometric analysis relative to control; assay type: functional
[14] = system: A549; test: Cell cycle arrest in human A549 cells assessed as accumulation at S phase at 2 uM after 36 hrs by propidium iodide staining-based FACS flow cytometric analysis (reference value: 40.84%); assay type: functional
[15] = system: A549; test: Cell cycle arrest in human A549 cells assessed as accumulation at G2/M phase at 2 uM after 36 hrs by propidium iodide staining-based FACS flow cytometric analysis (reference value: 2.09%); assay type: functional
[16] = system: A549; test: Cell cycle arrest in human A549 cells assessed as accumulation at G0/G1 phase at 2 uM after 36 hrs by propidium iodide staining-based FACS flow cytometric analysis (reference value: 57.07%); assay type: functional
[17] = system: A549; test: Cell cycle arrest in human A549 cells assessed as accumulation at subG0 phase at 1 uM after 36 hrs by propidium iodide staining-based FACS flow cytometric analysis relative to control; assay type: functional
[18] = system: A549; test: Cell cycle arrest in human A549 cells assessed as accumulation at S phase at 1 uM after 36 hrs by propidium iodide staining-based FACS flow cytometric analysis (reference value: 40.84%); assay type: functional
[19] = system: A549; test: Cell cycle arrest in human A549 cells assessed as accumulation at G2/M phase at 1 uM after 36 hrs by propidium iodide staining-based FACS flow cytometric analysis (reference value: 2.09%); assay type: functional
[20] = system: A549; test: Cell cycle arrest in human A549 cells assessed as accumulation at G0/G1 phase at 1 uM after 36 hrs by propidium iodide staining-based FACS flow cytometric analysis (reference value: 57.07%); assay type: functional
[21] = system: A549; test: Cell cycle arrest in human A549 cells assessed as accumulation at subG0 phase at 0.5 uM after 36 hrs by propidium iodide staining-based FACS flow cytometric analysis relative to control; assay type: functional
[22] = system: A549; test: Cell cycle arrest in human A549 cells assessed as accumulation at S phase at 0.5 uM after 36 hrs by propidium iodide staining-based FACS flow cytometric analysis (reference value: 40.84%); assay type: functional
[23] = system: A549; test: Cell cycle arrest in human A549 cells assessed as accumulation at G2/M phase at 0.5 uM after 36 hrs by propidium iodide staining-based FACS flow cytometric analysis (reference value: 2.09%); assay type: functional
[24] = system: A549; test: Cell cycle arrest in human A549 cells assessed as accumulation at G0/G1 phase at 0.5 uM after 36 hrs by propidium iodide staining-based FACS flow cytometric analysis (reference value: 57.07%); assay type: functional

| IC50 [1] [nM] | SMILES | IC50 [2] [nM] | IC50 [3] [nM] | IC50 [4] [nM] | other results |
| --- | --- | --- | --- | --- | --- |
| 29 | COc1ccc(-c2nn(-c3ccccc3)cc2C(=O)NC(=S)Nc2ccc(C)cc2)cc1 | 2880 | 4630 | 1250 |  |
|  | Cn1cnc2c(NCc3ccccc3)nc(NCCO)nc21 [OLOMOUCINE] | 132000 | 142000 | 130000 |  |
| 44 | O=C(NC(=S)Nc1ccc(Cl)cc1)c1cn(-c2ccccc2)nc1-c1ccc(F)cc1 | 3090 | 5470 | 2990 |  |
| 71 | O=C(NC(=S)Nc1ccc(Cl)cc1)c1cn(-c2ccccc2)nc1-c1ccccc1 | 4020 | 6230 | 3200 |  |
| 59 | O=C(NC(=S)Nc1ccc(F)cc1)c1cn(-c2ccccc2)nc1-c1ccc(Cl)cc1 | 3640 | 5990 | 3980 |  |
| 69 | Cc1ccc(NC(=S)NC(=O)c2cn(-c3ccccc3)nc2-c2ccccc2)cc1 | 3960 | 5900 | 2800 |  |
| 36 | COc1ccc(NC(=S)NC(=O)c2cn(-c3ccccc3)nc2-c2ccc(F)cc2)cc1 | 2860 | 4890 | 1980 | IC50 [5]: > 5000 nM; IC50 [6]: > 5000 nM; IC50 [7]: 1640 nM; IC50 [8]: 33 nM; IC50 [9]: 1180 nM; IC50 [10]: 569 nM; IC50 [11]: 39 nM |
| 41 | Cc1ccc(-c2nn(-c3ccccc3)cc2C(=O)NC(=S)Nc2ccc(F)cc2)cc1 | 3980 | 6420 | 3420 |  |
| 56 | COc1ccc(NC(=S)NC(=O)c2cn(-c3ccccc3)nc2-c2ccccc2)cc1 | 3540 | 5460 | 2500 | IC50 [5]: > 5000 nM; IC50 [6]: > 5000 nM; IC50 [7]: 1880 nM; IC50 [8]: 50 nM; IC50 [9]: 1500 nM; IC50 [10]: 610 nM; IC50 [11]: 42 nM |
| 37 | COc1ccc(NC(=S)NC(=O)c2cn(-c3ccccc3)nc2-c2ccc(Cl)cc2)cc1 | 3010 | 5240 | 2270 | IC50 [5]: > 5000 nM; IC50 [6]: > 5000 nM; IC50 [7]: 1650 nM; IC50 [8]: 42 nM; IC50 [9]: 1360 nM; IC50 [10]: 571 nM; IC50 [11]: 40 nM |
| 63 | Cc1ccc(-c2nn(-c3ccccc3)cc2C(=O)NC(=S)Nc2ccc(Cl)cc2)cc1 | 3650 | 6210 | 3170 |  |
| 49 | O=C(NC(=S)Nc1ccc(F)cc1)c1cn(-c2ccccc2)nc1-c1ccc(F)cc1 | 3240 | 5610 | 3540 |  |
| 52 | Cc1ccc(NC(=S)NC(=O)c2cn(-c3ccccc3)nc2-c2ccc(C)cc2)cc1 | 3760 | 5660 | 2830 |  |
| 42 | Cc1ccc(NC(=S)NC(=O)c2cn(-c3ccccc3)nc2-c2ccc(Cl)cc2)cc1 | 3120 | 5980 | 2690 |  |
| 58 | O=C(NC(=S)Nc1ccc(Cl)cc1)c1cn(-c2ccccc2)nc1-c1ccc(Cl)cc1 | 3260 | 5360 | 3150 |  |
| 32 | COc1ccc(-c2nn(-c3ccccc3)cc2C(=O)NC(=S)Nc2ccc(F)cc2)cc1 | 3050 | 4990 | 1430 |  |
| 43 | Cc1ccc(NC(=S)NC(=O)c2cn(-c3ccccc3)nc2-c2ccc(F)cc2)cc1 | 2980 | 5440 | 2080 |  |
| 47 | COc1ccc(NC(=S)NC(=O)c2cn(-c3ccccc3)nc2-c2ccc(C)cc2)cc1 | 3240 | 5120 | 2390 | IC50 [5]: > 5000 nM; IC50 [6]: > 5000 nM; IC50 [7]: 1790 nM; IC50 [8]: 43 nM; IC50 [9]: 1420 nM; IC50 [10]: 584 nM; IC50 [11]: 40 nM |
| 75 | O=C(NC(=S)Nc1ccc(F)cc1)c1cn(-c2ccccc2)nc1-c1ccccc1 | 4210 | 6820 | 3500 |  |
| 30 | COc1ccc(-c2nn(-c3ccccc3)cc2C(=O)NC(=S)Nc2ccc(Cl)cc2)cc1 | 3010 | 4760 | 1310 |  |
| 25 | COc1ccc(NC(=S)NC(=O)c2cn(-c3ccccc3)nc2-c2ccc(OC)cc2)cc1 | 2570 | 4210 | 750 | Activity [12]: Dose-dependent effect; Activity [13]: 0%; Activity [14]: 28.48%; Activity [15]: 7.52%; Activity [16]: 64%; Activity [17]: 0%; Activity [18]: 34.48%; Activity [19]: 2.99%; Activity [20]: 62.53%; Activity [21]: 0%; Activity [22]: 32.47%; Activity [23]: 8.04%; IC50 [5]: > 5000 nM; IC50 [6]: > 5000 nM; IC50 [7]: 1420 nM; IC50 [8]: 29 nM; IC50 [9]: 1090 nM; IC50 [10]: 522 nM; IC50 [11]: 35 nM; Activity [24]: 59.49% |
